mABHD4 FP = inhibitors of mouse ABHD4 | Q8VD66 | purified mABHD4, FP-Rh probe fluorescence polarization | inhibition, % at 8.92 µM | actives 0.54% (n = 370,000);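 active = inhibition exceeding the mean over every tested compound plus 3 SD, cut at about 30% in these data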;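 note: 0% = plate median of compound wells and 100% = S159A mutant with DMSO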
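Assay system: Wild-type mouse ABHD4 protein | Medium: HEPES pH 7.0 buffer, 150 mM NaCl, 0.01% Pluronic F-127 | Incubation: Enzyme–compound pre-incubation 45 min, then probe 60 min, both 25 °C | Technique: Fluorescence polarization with parallel and perpendicular emission, 525/598 nm | Evaluation: % inhibition of FP-Rh probe binding versus controls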
TCR CD3 inh = blocks the human TCR-CD3 interaction. TAMRA-labeled TCR probe fluorescence, biochemical. inhibition, % at 9.4 µM. actives 0.37% (n = 360,000); in the data active = inhibition above about 19%;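 note: recombinant mutant TCR 2C K166C tagged with TAMRA read by polarization; 0% = receptor in buffer alone and 100% = receptor with positive control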
PRMT1 FP inh = inhibitors of human PRMT1 | actives 1.3% (n = 370,000) | recombinant PRMT1, activity-based probe fluorescence polarization | inhibition, % at 2.79 µM | AID 652257 | Q99873;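 active = inhibition above about 21% made by adding two undisclosed values, limit read from the data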
SIAE primary = human SIAE inhibition, primary screen. actives 0.69% (n = 370,000). Q9HAT2. SIAE FP-Rh probe binding, fluorescence polarization. inhibition, % at 9.66 µM. AID 1053197;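 active = inhibition above a cutoff: mean of compounds within the control limits plus 3 SD of those, cut at about 17% in these data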;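 note: 0% = plate median of compound wells and 100% = probe without SIAE protein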
HTRA1 inhibitor = HTRA1 (human) protease inhibition; Q92743; recombinant HTRA1, FP-rhodamine activity-based probe, fluorescence polarization; inhibition, % at 5.96 µM; actives 0.5% (n = 340,000); AID 504803; in the data active = inhibition above about 36%;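 note: 0% = enzyme with DMSO and 100% = wells lacking enzyme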
Target sequence (Q92743 whole entry, looked up): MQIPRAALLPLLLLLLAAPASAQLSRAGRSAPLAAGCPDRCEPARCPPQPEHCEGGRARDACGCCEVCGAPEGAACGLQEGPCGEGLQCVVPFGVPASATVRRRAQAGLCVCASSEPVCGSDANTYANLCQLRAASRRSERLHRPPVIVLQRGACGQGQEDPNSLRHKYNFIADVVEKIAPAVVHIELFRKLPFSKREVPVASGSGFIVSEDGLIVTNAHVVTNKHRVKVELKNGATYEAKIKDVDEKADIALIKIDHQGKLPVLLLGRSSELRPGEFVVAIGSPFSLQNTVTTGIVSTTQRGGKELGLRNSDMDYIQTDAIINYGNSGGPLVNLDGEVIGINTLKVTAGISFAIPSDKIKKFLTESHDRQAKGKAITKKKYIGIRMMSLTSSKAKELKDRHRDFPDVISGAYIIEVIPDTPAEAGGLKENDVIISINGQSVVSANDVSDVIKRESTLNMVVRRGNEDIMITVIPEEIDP
HTRA1 conf = confirmation of human HTRA1 inhibitors; recombinant HTRA1, FP-rhodamine activity-based probe, fluorescence polarization; inhibition, % at 5.96 µM; actives 66% (n = 1,600); shares compounds with HTRA1 inhibitor; AID 540248;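 active = mean inhibition over three repeats above a set limit taken from the earlier primary screen, cut at about 37% in these data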;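 note: 0% = HTRA1 with DMSO and 100% = wells lacking HTRA1; inhibitors block probe binding so polarization drops and inhibition rises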
Active calls of the source: *. Most compounds without a hit are left out; they make up all but 2.5% or so of the library.

How did O=C(O)c1cccc2c1NC(C(=O)O)C1CC(Sc3ccccc3[N+](=O)[O-])C(Cl)C21 (centres undefined) do in these assays?
mABHD4 FP: 82.2*; TCR CD3 inh: 37.4*; PRMT1 FP inh: 80.8*; SIAE primary: 61.3*; HTRA1 inhibitor: 92.8*; HTRA1 conf: 59.6*

Results for O=C(COC(=O)Cc1ccccc1)NC12CC3CC(CC(C3)C1)C2 ?
mABHD4 FP: 1.6; TCR CD3 inh: -5.0; PRMT1 FP inh: 3.1; SIAE primary: -4.3; HTRA1 inhibitor: -3.8

What do the screens show for `CCN(CC)C(=O)c1ccc2c(c1)C1C=CCC1C(C(=O)O)N2` (centres undefined)?
mABHD4 FP: 53.7*; TCR CD3 inh: 23.9*; PRMT1 FP inh: 49.0*; SIAE primary: 16.9; HTRA1 inhibitor: 59.3*; HTRA1 conf: 54.6*

What do the screens show for `COc1cccc(-n2c(/C=C/c3ccc(O)c(O)c3)nc3ccccc3c2=O)c1`?
mABHD4 FP: 21.0; TCR CD3 inh: 14.1; PRMT1 FP inh: 2.5; SIAE primary: -3.5; HTRA1 inhibitor: 57.9*; HTRA1 conf: 46.8*

How did Cn1c(O)c(C=Nc2ccc(Br)cc2)c(=O)n(C)c1=O do in these assays?
mABHD4 FP: -1.1; TCR CD3 inh: -2.0; PRMT1 FP inh: 2.5; SIAE primary: 2.2; HTRA1 inhibitor: 6.3

How did CCC1(CC)C(=N)N(C)C(=O)NC1=O do in these assays?
mABHD4 FP: 3.2; TCR CD3 inh: 1.6; PRMT1 FP inh: -0.4; SIAE primary: -1.4; HTRA1 inhibitor: 3.7

Results for O=C(NCCN1CCC2(CC1)C(=O)NCN2c1ccccc1)c1ccc(F)c(F)c1 ?
mABHD4 FP: 6.4; TCR CD3 inh: -4.7; PRMT1 FP inh: 3.6; SIAE primary: -0.8

What do the screens show for `CC(C)NC1(c2ccccc2)CCCCC1`?
mABHD4 FP: -3.1; TCR CD3 inh: -2.5; PRMT1 FP inh: 0.0; SIAE primary: -4.6

How did Cc1ccc(OCCOc2cccc(C=C3C(=O)NC(=O)NC3=O)c2)cc1 do in these assays?
mABHD4 FP: -11.5; TCR CD3 inh: -12.7; PRMT1 FP inh: 22.2*; SIAE primary: -1.1; HTRA1 inhibitor: -36.3

Results for Cc1ccc2c(c1Cl)NC(C(=O)O)C1CC(Sc3ccccc3[N+](=O)[O-])C(Cl)C21 (centres undefined) ?
HTRA1 inhibitor: 42.8*; HTRA1 conf: 41.3*

What do the screens show for `Cc1ccc(-n2nc(C)c3c2NC(=O)CSC3c2ccc3c(c2)OCO3)cc1` (centres undefined)?
mABHD4 FP: 3.8; TCR CD3 inh: -0.8; PRMT1 FP inh: 12.1; SIAE primary: 5.1; HTRA1 inhibitor: 26.0

Results for Cc1cccc2nc(-c3ccccc3)c(-c3ccc(CN4CCC(n5c(=O)[nH]c6cc(Cl)ccc65)CC4)cc3)nc12 ?
mABHD4 FP: -19.1; TCR CD3 inh: 2.8; PRMT1 FP inh: 1.6; SIAE primary: -12.3

Results for N#CCC[C@@H]1CC[C@]2(CCCN(Cc3ccncc3)C2)O1 ?
mABHD4 FP: 0.6; PRMT1 FP inh: 1.6; SIAE primary: 3.0

What do the screens show for `c1ccc(Cn2nnnc2C2CN=C(c3ccccc3)c3ccccc3N2)cc1` (centres undefined)?
mABHD4 FP: -4.3; PRMT1 FP inh: 2.0; SIAE primary: -1.1

Results for CCOc1ccc(N2C(=O)/C(=C/c3ccco3)C(=O)NC2=S)cc1 ?
HTRA1 inhibitor: 53.9*

Results for CC(C)C[C@H]1C(=O)N2CCCC2[C@]2(O)O[C@](NC(=O)[C@@H]3C=C4c5cccc6[nH]cc(c56)CC4N(C)C3)(C(C)C)C(=O)N12 (some centres undefined) ?
HTRA1 inhibitor: 45.2*

What do the screens show for `O=C1NC(=S)N(c2ccccc2)C(=O)C1C(c1ccncc1)C1C(=O)NC(=S)N(c2ccccc2)C1=O` (centres undefined)?
mABHD4 FP: -1.8; TCR CD3 inh: -1.1; PRMT1 FP inh: 28.2*; SIAE primary: -5.7; HTRA1 inhibitor: 1.0

What do the screens show for `CCCCn1c(=O)c(C(=O)Nc2ccccc2N)c(O)c2ccccc21`?
mABHD4 FP: 2.9; TCR CD3 inh: -9.0; PRMT1 FP inh: 3.7; SIAE primary: -11.4; HTRA1 inhibitor: 39.7*; HTRA1 conf: 20.1
